Source: ChEMBL document CHEMBL3526002, “Tissue distribution and identification of radioactivity components at elimination phase after oral administration of [¹⁴C]CS-1036, an α-amylase inhibitor, to rats” (Drug Metab Dispos, 2013)

Tests used:
Parameters in all cases: dose 5 mg/kg, dosed compound name [14C]CS-1036, route oral
Conditions in all cases: in vivo
[1] = tested on: Thymus; assay: Drug uptake in albino F344/DuCrlCrlj rat thymus assessed as ng equivalent of CS-1036 at 5 mg/kg, po after 336 hrs by liquid scintillation counting; type: ADME, organism-based
[2] = tested on: Aorta; assay: Drug uptake in albino F344/DuCrlCrlj rat aorta at 5 mg/kg, po after 1 hr by liquid scintillation counting; type: ADME, organism-based
[3] = Drug uptake in albino F344/DuCrlCrlj rat brown fat at 5 mg/kg, po after 4 hrs by liquid scintillation counting; type: ADME, organism-based, Brown adipose tissue
[4] = tested on: Aorta; assay: Drug uptake in albino F344/DuCrlCrlj rat aorta at 5 mg/kg, po after 168 hrs by liquid scintillation counting; type: ADME, organism-based
[5] = Drug uptake in albino F344/DuCrlCrlj rat testis at 5 mg/kg, po after 24 hrs by liquid scintillation counting; type: ADME, organism-based
[6] = Drug uptake in albino F344/DuCrlCrlj rat skeletal muscle assessed as ng equivalent of CS-1036 at 5 mg/kg, po after 168 hrs by liquid scintillation counting; type: ADME, organism-based, Muscle tissue
[7] = Drug uptake in albino F344/DuCrlCrlj rat fat at 5 mg/kg, po after 24 hrs by liquid scintillation counting; type: ADME, organism-based, Adipose tissue
Method in brief: (§1)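 Male F344/DuCrlCrlj rats (bought at 7 weeks, acclimatized 5–6 days; 159–167 g; n = 3 per time point) received a single oral dose of [14C]CS-1036 at 5 mg/kg. White adipose tissue was collected after abdominal aortic bleeding at 1, 4, 8, 24, 72, 168 or 336 h. Samples were counted by LSC with external-standard efficiency correction. Results were converted to ng equivalents per g from specific activity and sample weight.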

[8] = Drug uptake in albino F344/DuCrlCrlj rat epididymis at 5 mg/kg, po after 168 hrs by liquid scintillation counting; type: ADME, organism-based
[9] = tested on: Cerebellum; assay: Drug uptake in albino F344/DuCrlCrlj rat cerebellum assessed as ng equivalent of CS-1036 at 5 mg/kg, po after 8 hrs by liquid scintillation counting; type: ADME, organism-based
[10] = tested on: Harderian gland; assay: Drug uptake in albino F344/DuCrlCrlj rat harderian gland at 5 mg/kg, po after 4 hrs by liquid scintillation counting; type: ADME, organism-based
[11] = tested on: Cerebrum; assay: Drug uptake in albino F344/DuCrlCrlj rat cerebrum assessed as ng equivalent of CS-1036 at 5 mg/kg, po after 72 hrs by liquid scintillation counting; type: ADME, organism-based
Method in brief: (§2)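 Single oral [14C]CS-1036 at 5 mg/kg was given to male rats (159–167 g; n = 3). Cerebrum was collected after aortic bleeding at 1, 4, 8, 24, 72, 168 or 336 h, weighed, and homogenized in 2 volumes of saline. A 0.5 ml aliquot was solubilized in Soluene-350 and counted by LSC with external-standard correction. Results are in ng equivalent/g tissue from specific activity and sample weight.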

[12] = tested on: Kidney; assay: Drug uptake in albino F344/DuCrlCrlj rat kidney assessed as ng equivalent of CS-1036 at 5 mg/kg, po after 168 hrs by liquid scintillation counting; type: ADME, organism-based
[13] = tested on: Cerebrum; assay: Drug uptake in albino F344/DuCrlCrlj rat cerebrum at 5 mg/kg, po after 168 hrs by liquid scintillation counting; type: ADME, organism-based; method in brief: as §2
[14] = Drug uptake in albino F344/DuCrlCrlj rat eyeball assessed as ng equivalent of CS-1036 at 5 mg/kg, po after 168 hrs by liquid scintillation counting; type: ADME, organism-based
[15] = tested on: Lung; assay: Drug uptake in albino F344/DuCrlCrlj rat lung assessed as ng equivalent of CS-1036 at 5 mg/kg, po after 72 hrs by liquid scintillation counting; type: ADME, organism-based
[16] = Drug uptake in albino F344/DuCrlCrlj rat bone marrow assessed as ng equivalent of CS-1036 at 5 mg/kg, po after 336 hrs by liquid scintillation counting; type: ADME, organism-based
[17] = tested on: Liver; assay: Drug uptake in albino F344/DuCrlCrlj rat liver at 5 mg/kg, po after 1 hr by liquid scintillation counting; type: ADME, organism-based
[18] = tested on: Blood; assay: Drug uptake in albino F344/DuCrlCrlj rat blood at 5 mg/kg, po after 336 hrs by liquid scintillation counting; type: ADME, organism-based
Method in brief: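 Male F344/DuCrlCrlj rats (159–167 g; n = 3 per time point) received a single oral dose of [14C]CS-1036 at 5 mg/kg. Blood was taken from the abdominal aorta at 1, 4, 8, 24, 72, 168 and 336 h. Radioactivity was counted by LSC with external-standard efficiency correction. Results were converted to ng equivalent of CS-1036/ml using specific activity and sample volume, and reported as mean + S.D.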

[19] = Drug uptake in albino F344/DuCrlCrlj rat eyeball assessed as ng equivalent of CS-1036 at 5 mg/kg, po after 1 hr by liquid scintillation counting; type: ADME, organism-based
[20] = tested on: Kidney; assay: Drug uptake in albino F344/DuCrlCrlj rat kidney at 5 mg/kg, po after 336 hrs by liquid scintillation counting; type: ADME, organism-based
[21] = tested on: Aorta; assay: Drug uptake in albino F344/DuCrlCrlj rat aorta at 5 mg/kg, po after 4 hrs by liquid scintillation counting; type: ADME, organism-based
[22] = tested on: Pancreas; assay: Drug uptake in albino F344/DuCrlCrlj rat pancreas assessed as ng equivalent of CS-1036 at 5 mg/kg, po after 24 hrs by liquid scintillation counting; type: ADME, organism-based
[23] = tested on: Stomach; assay: Drug uptake in albino F344/DuCrlCrlj rat stomach assessed as ng equivalent of CS-1036 at 5 mg/kg, po after 4 hrs by liquid scintillation counting; type: ADME, organism-based
[24] = Drug uptake in albino F344/DuCrlCrlj rat thyroid gland assessed as ng equivalent of CS-1036 at 5 mg/kg, po after 4 hrs by liquid scintillation counting; type: ADME, organism-based
[25] = tested on: Pancreas; assay: Drug uptake in albino F344/DuCrlCrlj rat pancreas at 5 mg/kg, po after 168 hrs by liquid scintillation counting; type: ADME, organism-based
[26] = Drug uptake in albino F344/DuCrlCrlj rat thyroid gland assessed as ng equivalent of CS-1036 at 5 mg/kg, po after 8 hrs by liquid scintillation counting; type: ADME, organism-based
[27] = Drug uptake in albino F344/DuCrlCrlj rat eyeball assessed as ng equivalent of CS-1036 at 5 mg/kg, po after 72 hrs by liquid scintillation counting; type: ADME, organism-based
[28] = tested on: Heart; assay: Drug uptake in albino F344/DuCrlCrlj rat heart assessed as ng equivalent of CS-1036 at 5 mg/kg, po after 4 hrs by liquid scintillation counting; type: ADME, organism-based
[29] = Drug uptake in albino F344/DuCrlCrlj rat thyroid gland assessed as ng equivalent of CS-1036 at 5 mg/kg, po after 168 hrs by liquid scintillation counting; type: ADME, organism-based
[30] = tested on: Kidney; assay: Drug uptake in albino F344/DuCrlCrlj rat kidney at 5 mg/kg, po after 168 hrs by liquid scintillation counting; type: ADME, organism-based
[31] = Drug uptake in albino F344/DuCrlCrlj rat pituitary gland assessed as ng equivalent of CS-1036 at 5 mg/kg, po after 24 hrs by liquid scintillation counting; type: ADME, organism-based
[32] = Drug uptake in albino F344/DuCrlCrlj rat testis assessed as ng equivalent of CS-1036 at 5 mg/kg, po after 4 hrs by liquid scintillation counting; type: ADME, organism-based
[33] = Drug uptake in albino F344/DuCrlCrlj rat fat at 5 mg/kg, po after 8 hrs by liquid scintillation counting; type: ADME, organism-based, Adipose tissue; method in brief: as §1

Radiolabel recovery [1]: 1.96 ngequiv/g | Radiolabel recovery [2]: 50.6 ngequiv/g | Radiolabel recovery [3]: 25.8 ngequiv/g | Radiolabel recovery [4]: 18.1 ngequiv/g | Radiolabel recovery [5]: 31.4 ngequiv/g | Radiolabel recovery [6]: 4.5 ngequiv/g | Radiolabel recovery [7]: 82.9 ngequiv/g | Radiolabel recovery [8]: 18.5 ngequiv/g | Radiolabel recovery [9]: 1.18 ngequiv/g | Radiolabel recovery [10]: 39.1 ngequiv/g | Radiolabel recovery [11]: 4.88 ngequiv/g | Radiolabel recovery [12]: 5.4 ngequiv/g | Radiolabel recovery [13]: 6.2 ngequiv/g | Radiolabel recovery [14]: 2.3 ngequiv/g | Radiolabel recovery [15]: 5.1 ngequiv/g | Radiolabel recovery [16]: 11.4 ngequiv/g | Radiolabel recovery [17]: 346 ngequiv/g | Radiolabel recovery [18]: 5.27 ngequiv/ml | Radiolabel recovery [19]: 3.2 ngequiv/g | Radiolabel recovery [20]: 12 ngequiv/g | Radiolabel recovery [21]: 23.9 ngequiv/g | Radiolabel recovery [22]: 25 ngequiv/g | Radiolabel recovery [23]: 41 ngequiv/g | Radiolabel recovery [24]: 21.4 ngequiv/g | Radiolabel recovery [25]: 79.2 ngequiv/g | Radiolabel recovery [26]: 57.2 ngequiv/g | Radiolabel recovery [27]: 1.72 ngequiv/g | Radiolabel recovery [28]: 7 ngequiv/g | Radiolabel recovery [29]: 29.9 ngequiv/g | Radiolabel recovery [30]: 27 ngequiv/g | Radiolabel recovery [31]: 33.1 ngequiv/g | Radiolabel recovery [32]: 5.3 ngequiv/g | Radiolabel recovery [33]: 14 ngequiv/g
SMILES: C[C@H]1O[C@@H](O[C@H]2[C@H](O)[C@@H](O)[C@@H](O[14C@H]3[14C@H](O)[14CH2]N[14C@@H]3[14CH2]O)O[C@@H]2CO)[C@H](O)[C@@H](O)[C@@H]1O
